Numbering of substitutions follows the chain as printed. Names and notes keep the numbering of the source. Where a SMILES comes first, the peptide text is derived from it.
Assays:
[1] = molecular target: T1, prothrombinase (FXa/FVa/PL) (Homo sapiens, UniProt P00742+P12259); assay: Purified component prothrombinase assay with FVa and PL; format: biochemical; conditions: for FVa-dependent inhibition of prothrombinase activity: peptide preincubated 10 min with FVa/FXa/PL
Factor Xa (Homo sapiens) = Factor Xa (Homo sapiens) (UniProt P00742); conditions: cited from earlier work
Sequence of Factor Xa (Homo sapiens) (P00742 235-488): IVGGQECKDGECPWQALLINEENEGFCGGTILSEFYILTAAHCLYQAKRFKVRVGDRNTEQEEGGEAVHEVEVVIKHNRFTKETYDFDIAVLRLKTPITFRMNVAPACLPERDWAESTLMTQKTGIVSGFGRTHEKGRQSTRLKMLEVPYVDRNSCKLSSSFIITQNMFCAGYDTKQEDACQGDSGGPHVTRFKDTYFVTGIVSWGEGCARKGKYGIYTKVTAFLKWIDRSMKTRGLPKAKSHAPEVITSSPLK

Factor Va (Homo sapiens) = Factor Va (Homo sapiens) (UniProt P12259); conditions: cited from earlier work
mAb S4 = assay: Binding of mAb S4 to immobilized peptides; conditions: peptide coated at 20 μM, mAb S4 26 nM, anti-mouse IgG detection
Outline: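 Wells coated with peptide and blocked with I-Block; mAb S4 at 26 nM incubated in the wells. Bound antibody detected with anti-mouse IgG, then biotinylated secondary antibody, streptavidin-alkaline phosphatase and phosphatase substrate. Wash solution was HBS with 0.1% porcine skin gelatin and 2 mM CaCl2. Signal from noncoated blocked wells subtracted from coated wells.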

prothrombinase (FXa/FVa) = assay: Purified component prothrombinase assay with FVa, without PL; format: biochemical, human; conditions: absence of PL; data not shown
[2] = system: FXa-induced clotting of PS-depleted plasma (PSdP); assay: FXa-1-stage clotting assay without exogenous PL; format: cell-based, human; conditions: no exogenous PL, base clotting time 98 sec
Outline: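 Human PS-depleted plasma mixed with HBS-BSA containing purified human PS (up to 379 nM) with or without neutralizing mAb S4, plus FXa. No exogenous phospholipid added. Incubated 3 min at 37°C, recalcified with CaCl2 (33 mM stock), and clotting time measured on a coagulometer. FXa standard curves without PS (up to 19 pM as 100%) converted clotting times to % FXa activity.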

[3] = molecular target: T1, prothrombinase (FXa/FVa/PL); conditions: ref [9], cited from earlier work
[4] = system: platelet and fibrin deposition; conditions: PS infused without APC; ref [15]; cited from earlier work
Factor Va [5] = molecular target: T2, Factor Va (human, UniProt P12259 29-737; P12259 1574-2224); assay: ELISA
T2 sequence (looked up) 1: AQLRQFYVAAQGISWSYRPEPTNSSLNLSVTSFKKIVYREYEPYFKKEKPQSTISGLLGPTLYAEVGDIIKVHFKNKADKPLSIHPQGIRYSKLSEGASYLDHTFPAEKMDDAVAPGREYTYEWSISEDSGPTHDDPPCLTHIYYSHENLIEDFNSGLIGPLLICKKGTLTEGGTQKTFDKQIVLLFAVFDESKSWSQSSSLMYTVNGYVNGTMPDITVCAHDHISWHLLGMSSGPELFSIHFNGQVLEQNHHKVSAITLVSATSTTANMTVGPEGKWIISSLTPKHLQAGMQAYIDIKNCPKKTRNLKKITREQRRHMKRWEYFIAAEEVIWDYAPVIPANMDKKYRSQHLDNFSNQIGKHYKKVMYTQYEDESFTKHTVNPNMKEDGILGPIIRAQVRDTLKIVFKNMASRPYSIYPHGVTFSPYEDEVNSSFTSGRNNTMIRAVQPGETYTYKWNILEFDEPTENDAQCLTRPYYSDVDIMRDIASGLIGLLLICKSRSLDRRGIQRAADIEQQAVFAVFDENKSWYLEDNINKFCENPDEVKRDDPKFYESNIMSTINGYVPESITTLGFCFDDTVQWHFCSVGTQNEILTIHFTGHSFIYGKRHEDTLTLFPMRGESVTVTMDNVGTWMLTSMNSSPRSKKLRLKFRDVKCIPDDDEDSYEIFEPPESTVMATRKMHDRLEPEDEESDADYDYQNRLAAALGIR
T2 sequence (looked up) 2: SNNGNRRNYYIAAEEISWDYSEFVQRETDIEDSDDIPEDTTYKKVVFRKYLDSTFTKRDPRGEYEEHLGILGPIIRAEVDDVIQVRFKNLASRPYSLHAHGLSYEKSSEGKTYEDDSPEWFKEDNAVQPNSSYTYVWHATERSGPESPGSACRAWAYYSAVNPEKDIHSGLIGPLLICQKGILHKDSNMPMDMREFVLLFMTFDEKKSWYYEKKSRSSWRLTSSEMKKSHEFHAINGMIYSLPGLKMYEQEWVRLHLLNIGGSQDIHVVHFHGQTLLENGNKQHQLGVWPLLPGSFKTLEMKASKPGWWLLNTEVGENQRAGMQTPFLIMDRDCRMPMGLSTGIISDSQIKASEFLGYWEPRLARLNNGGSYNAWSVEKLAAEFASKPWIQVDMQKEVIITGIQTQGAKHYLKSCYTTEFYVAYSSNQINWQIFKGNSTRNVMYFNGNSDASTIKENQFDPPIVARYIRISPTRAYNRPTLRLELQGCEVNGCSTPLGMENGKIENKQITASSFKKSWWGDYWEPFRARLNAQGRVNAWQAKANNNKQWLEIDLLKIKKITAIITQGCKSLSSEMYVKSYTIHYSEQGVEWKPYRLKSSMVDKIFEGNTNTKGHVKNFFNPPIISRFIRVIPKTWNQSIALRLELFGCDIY

[6] = Thr37 to Met mutation; ref [28]; cited from earlier work
[7] = system: activated protein C (APC); conditions: Thr37 to Met mutation; ref [28]; cited from earlier work
FXa = conditions: recombinant; ref [39]; cited from earlier work
FVa = conditions: recombinant; ref [39]; cited from earlier work
APC = conditions: recombinant; ref [39]; cited from earlier work
Factor Va [8] = molecular target: T2, Factor Va; assay: ELISA; remark: listed apart in the source
Factor Va [9] = molecular target: T2, Factor Va; assay: ELISA; remark: listed apart in the source

T1 sequence (P00742 41-179 partner limits assumed, one chain of several): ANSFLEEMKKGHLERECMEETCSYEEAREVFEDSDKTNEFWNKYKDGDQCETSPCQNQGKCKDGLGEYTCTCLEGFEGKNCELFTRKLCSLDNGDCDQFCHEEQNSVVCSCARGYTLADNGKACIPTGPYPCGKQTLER
T1 sequence (P00742 235-488 partner limits assumed, one chain of several): as the sequence (P00742 235-488) above

CC(C)C[C@H](NC(=O)[C@H](CS)NC(=O)[C@@H](NC(=O)[C@H](CC(C)C)NC(=O)[C@H](Cc1ccc(O)cc1)NC(=O)[C@H](CCCCN)NC(=O)[C@@H]1CCCN1C(=O)[C@H](Cc1ccc(O)cc1)NC(=O)[C@H](Cc1ccccc1)NC(=O)[C@H](Cc1ccc(O)cc1)NC(=O)[C@H](CC(=O)O)NC(=O)[C@@H](N)[C@@H](C)O)C(C)C)C(=O)N[C@@H](CCCNC(=N)N)C(=O)N[C@@H](CO)C(=O)O [PSP37, TDYFYPKYLVCLRS] (H-TDYFYPKYLVCLRS-OH)
IC50 [1]: 11000 nM
Inhibition of prothrombinase ([1]; 40 μM peptide): 90%

Protein S (from UniProt P07225)
Kd (Factor Xa (Homo sapiens)): 18 nM
Kd (Factor Va (Homo sapiens)): 33 nM

54–67: peptide representing PS residues 54–67 (TSR) (GLFTAARQSTNAYP; UniProt P07225 95-108, looked up, fragment)
Binding of mAb S4 to immobilized peptide (mAb S4): detected

PSP48: 14-mer peptide, PS residues 48–61 (LRSFQTGLFTAARQ; UniProt P07225 89-102, looked up, fragment)
FVa-dependent inhibition of prothrombinase activity [1]: did not inhibit prothrombinase

PSP30: 14-mer peptide, PS residues 30–43 (VFENDPETDYFYPK; UniProt P07225 71-84, looked up, fragment)
FVa-dependent inhibition of prothrombinase activity [1]: did not inhibit prothrombinase

Phospholipase A2
Effect of phospholipase A2 on PS inhibition (prothrombinase (FXa/FVa)): no effect on PS inhibition
Effect of phospholipase A2 on prothrombinase activity (prothrombinase (FXa/FVa)): no effect on prothrombinase activity
Effect of phospholipase A2 on prothrombinase activity ([1]; mixtures that contained PL, data not shown): greatly diminished

PS: immunoaffinity-purified free plasma protein S retaining Zn^2+
Maximal prolongation of clotting time by PS [2]: 95 s
Vmax alteration by PS ([3]; at 60% inhibition): 2.2 fold
Km alteration by PS [3]: 2 fold
Inhibition of platelet and fibrin deposition [4]: inhibited platelet and fibrin deposition

B1: Protein S (natural protein, human, UniProt P07225 42-676, looked up)
chain: ANSLLEETKQGNLERECIEELCNKEEAREVFENDPETDYFYPKYLVCLRSFQTGLFTAARQSTNAYPDLRSCVNAIPDQCSPLPCNEDGYMSCKDGKASFTCTCKPGWQGEKCEFDINECKDPSNINGGCSQICDNTPGSYHCSCKNGFVMLSNKKDCKDVDECSLKPSICGTAVCKNIPGDFECECPEGYRYNLKSKSCEDIDECSENMCAQLCVNYPGGYTCYCDGKKGFKLAQDQKSCEVVSVCLPLNLDTKYELLYLAEQFAGVVLYLKFRLPEISRFSAEFDFRTYDSEGVILYAESIDHSAWLLIALRGGKIEVQLKNEHTSKITTGGDVINNGLWNMVSVEELEHSISIKIAKEAVMDINKPGPLFKPENGLLETKVYFAGFPRKVESELIKPINPRLDGCIRSWNLMKQGASGIKEIIQEKQNKHCLVTVEKGSYYPGSGIAQFHIDYNNVSSAEGWHVNVTLNIRPSTGTGVMLALVSGNNTVPFAVSLVDSTSEKSQDILLSVENTVIYRIQALSLCSDQQSHLEFRVNRNNLELSTPLKIETISHEDLQRQLAVLDKAMKAKVATYLGGLPDVPFSATPVNAFYNGCMEVNINGVQLDLDEAISKHNDIRAHSCPSVWKKTKNS
binding result (Factor Va [5]): binds

B2: T37M PS: recombinant PS with mutation of Thr37 to Met (protein, UniProt P07225 42-676, looked up, variant T37M)
Vitamin K-dependent protein S: B1 chain with T37M
Affinity for phospholipids [6]: diminished affinity for phospholipids
Decrease in APC cofactor activity [7]: 3.6 fold

B3: K155E PS: recombinant K155E PS, prevalent Japanese mutation (protein, UniProt P07225 42-676, looked up, variant K155E)
Vitamin K-dependent protein S: B1 chain with K155E
Binding to FXa (FXa): defective binding to FXa and to APC
Binding to FVa (FVa): normal binding to FVa
Binding to APC (APC): defective binding to FXa and to APC

TDYFYPKYLVCLRS [Peptide PSP37 (protein S residues 37-50)]
Kd (Factor Va [8]): 14 nM
IC50 (Factor Va [9]): 15000 nM

Reference: paper PMC3733499 (Thrombosis and haemostasis, 2013)
